# Experimental data from PubChem BioAssay AID504382 (The Scripps Research Institute Molecular Screening Center, 2011).
# Hit rate of the full screen: of about 2,500 compounds, about 460 (18%) were called active. A selection follows. Unmarked numbers belong to inactive results.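 How the source made its calls: active means mean activation above a cutoff of low control average plus 3 SD from the earlier screen (cut at about 12% in these data); inactive means the rest.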
# Experiment: compound fluorescence interference without thin filaments, confirmation, artefact control for cardiac RTF calcium sensitizer project, biochemical (AID 504382)
# Conditions: IANBD fluorescence interference counterscreen, buffer, EC20 Ca2+; at 7.2 µM; hits give high values; scaled: EC20 calcium 0, EC100 calcium 100
# In short: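 Medium: MOPS buffer, 190 mM, with KCl, MgCl2, EGTA, NTA, DTT, pH 7.20; Dosing: one dose of 7.2 µM, 0.7% DMSO; Probe or stimulus: calcium at EC20 level, 0.472 mM final; Incubation: 15 min, 25 °C; Evaluation: compound fluorescence interference relative to control well signal range; Signal: fluorescence, 480/540 nm.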
row,Structure (SMILES),fluorescence artifact activation
1,O=C(COC(=O)C1(c2ccc(F)cc2)CCCC1)N1CCN(C(=O)c2ccco2)CC1,0%
2,COc1ccc(-c2noc(CCC(=O)NCCc3ccccc3)n2)cc1,0.2%
3,N#Cc1cccc(NC(=S)Nc2ccccc2)c1,0.03%
4,Cc1c(/C=N/O)c2ccccn2c1C=O,0.97%
5,CCC(=Cc1ccccc1OC)c1ccncc1,3.06%
6,Cn1c(=O)c2cc(NCc3ccccc3)nnc2n(C)c1=O,0.34%
7,Cc1ncc(CO)c2cc(-c3nnc(Nc4ccc5c(c4)OCO5)s3)c(=O)oc12,23.2% (active)
8,COCCCN1C(=O)/C(=C/c2ccc(CNS(=O)(=O)c3ccccc3)o2)C(C(=O)OC)=C1C,0.04%
9,O=C(CO/N=C/c1ccccc1OC(F)F)NCc1cccs1,16.6% (active)
10,Cc1oc2c(cc(NS(=O)(=O)c3ccc(C(C)C)cc3)c3ccccc32)c1C(=O)O,-0.05%
11,O=C(CC1CCCC1)N1CCN(S(=O)(=O)c2ccccc2)CC1,0.13%
12,O=C1/C(=C\c2cc(Cl)c(O)c(Cl)c2)SC(=S)N1Cc1ccccc1,-0.11%
13,CCC(C(=O)O)N1C(=O)/C(=C/c2cccn2C)SC1=S (stereo unspecified),4.17%
14,COc1ccc(COc2cc(-c3cccc(OC)c3)nc3ccc(NC(=O)c4ccc(C)cc4)cc23)cc1,0.13%
15,C#Cc1ccc([C@@H]2C=C(C(=O)OCC=C)O[C@H](OCCCCO)C2)cc1,0.21%
16,CCOc1ccc2nc3cc(NCc4ccc(OC)cc4)ccc3c(N)c2c1,0.41%
17,CCCc1cc(=O)oc2c3c(cc(OCC(=O)N[C@@H](CSC)C(=O)O)c12)OC(C)(C)CC3,14.3% (active)
18,COc1cccc(CNC(=O)C2CCCN(c3nc4ccccc4o3)C2)c1 (stereo unspecified),0.08%
19,Oc1cccc(Nc2nc(O)c(/C=C3\C=Nc4ccccc43)s2)c1,43% (active)
20,N#CC1(NC(=O)CN2CCN(S(=O)(=O)c3ccccc3F)CC2)CCCC1,-0.12%
21,Cc1nnc(NC(=O)CS(=O)(=O)Cc2ccccc2)s1,-0.07%
22,CN1/C(=C\C=C2/SC(=S)N(CC(=O)O)C2=O)C(C)(C)c2ccccc21,0.11%
23,Cc1ccc(C2NC(=O)c3c(sc4c3CCN(C)C4)N2)o1 (stereo unspecified),0.12%
24,CCCCC1OC2(C)OC(=N)C1(C#N)C(C#N)(C#N)C2c1ccccc1 (stereo unspecified),0.23%
25,CC(C)C(C(=O)O)N1C(=O)/C(=C/c2cccn2C)SC1=S (stereo unspecified),12.3% (active)
26,Cc1cc(NC(=O)/C(C#N)=C/c2ccc(-c3ccc(SC(F)F)cc3)o2)n(-c2ccccc2)n1,291% (active)
